# Screening data as filed in PubChem.
# The list is not random: actives were taken first. Their share in the collection is about 1.6%.
# HNF4A DNA FP = change in binding of human HNF4A to DNA, primary screen, biochemical, fluorescence polarization, FITC-DNA; activity change, % at 10 µM; Hepatocyte nuclear factor 4-alpha (Homo sapiens), P41235; 360,000 tested, 0.3% active; 1 h; AID 1224865, 2016; in the data active = activity change above about 30%, passing the limit was not always enough
# Target sequence (P41235 whole entry, looked up): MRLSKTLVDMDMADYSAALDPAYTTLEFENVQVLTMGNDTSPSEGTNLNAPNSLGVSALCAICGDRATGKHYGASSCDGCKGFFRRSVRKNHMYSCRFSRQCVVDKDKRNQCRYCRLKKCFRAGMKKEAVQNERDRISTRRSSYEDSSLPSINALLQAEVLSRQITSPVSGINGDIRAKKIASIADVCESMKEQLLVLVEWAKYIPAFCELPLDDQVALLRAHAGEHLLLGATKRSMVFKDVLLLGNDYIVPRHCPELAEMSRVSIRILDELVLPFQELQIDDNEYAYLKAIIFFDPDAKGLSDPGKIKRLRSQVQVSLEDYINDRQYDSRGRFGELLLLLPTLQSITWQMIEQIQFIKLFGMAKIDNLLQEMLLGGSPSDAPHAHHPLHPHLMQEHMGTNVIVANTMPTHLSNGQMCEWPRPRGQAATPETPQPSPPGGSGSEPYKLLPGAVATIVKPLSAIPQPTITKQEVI
# CSN inh = inhibitors of CSN-mediated cullin deneddylation, primary screen, biochemical, fluorescence polarization, uHTS | Purified CSN, SCF-Nedd8-OG deneddylation | inhibition, % at 12.5 µM | 360,000 tested, 0.38% active;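 active = pattern-corrected inhibition above about 35%, with an unprinted fluorescence ratio check between 0.5 and 1.5, limit read from the data, passing the limit was not always enough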
#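 Assay system: purified human Csn5 enzyme expressed in HEK293T cells; Input: 0.24 nM Csn5 enzyme, final concentration; Reagent: 10 nM SCFSkp2-Nedd8OG; Compound dosing: 12.5 µM single point; Times: reaction 90 min, room temperature; Technique: fluorescence polarization readout.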
# Rpn11 block = Rpn11 (PSMD14) deubiquitinase inhibitors, primary screen, biochemical, fluorescence polarization, uHTS. 26S proteasome non-ATPase regulatory subunit 14 (Homo sapiens), O00487. human 26S proteasome, Ub4-pepOG fluorescence polarization; 20S core pre-blocked with epoxomicin. 360,000 tested, 0.59% active. calls only at 20 µM;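 active = inhibition at 20 µM, scaled to each plate's controls, above about 33%, limit read from the data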
# TPT1 inhibitor = Candida albicans TPT1 enzyme inhibitors, primary screen, biochemical, fluorescence polarization; tRNA 2'-phosphotransferase TPT1 (Candida albicans SC5314); recombinant caTPT1, FP RNA substrate dephosphorylation; inhibition, % at 5 µM; 300,000 tested, 0.81% active; AID 1962, 2009;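 active = inhibition above the mean of all tested compounds plus 3 SD, set per screening campaign, cut at about 24% in these data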
# PKA-R1A activ = activators of PKA-R1A holoenzyme, primary screen, biochemical, fluorescence polarization, Cy5-IP20, bovine R1A, mouse PKAc; cAMP-dependent protein kinase type I-alpha regulatory subunit (Bos taurus) + …; PKA-R1A dissociation; scaled: DMSO 0%, 113 µM cGMP 100%; activation, % at 11.4 µM; 340,000 tested, 0.083% active; AID 504707, 2011;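 active = percent activation above the mean of all tested compounds plus 3 SD, cut at about 19% in these data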;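 also: higher means more PKAc released from R1A so a rise in polarization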
# PKA-R2B act = activators of PKA-R2B holoenzyme, primary screen, biochemical, fluorescence polarization, Cy5-IP20, human. 340,000 tested, 0.079% active. AID 504700, 2011. PKA-R2B holoenzyme dissociation; R2B truncated from residue 108, S112A mutant; 0% DMSO only, 100% 113 µM cGMP. cAMP-dependent protein kinase catalytic subunit beta (Homo sapiens) + cAMP-dependent …. activation, % at 11.4 µM;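 active = activation above a cutoff set at the mean over all compounds plus 3 SD, cut at about 18% in these data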;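 also: higher means more holoenzyme dissociation and a rise in polarization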
# Rpn11 inh conf = Rpn11 (PSMD14) deubiquitinase inhibitors, confirmation, biochemical, fluorescence polarization, single concentration; shares compounds with Rpn11 block; AID 602318, 2012; purified human 26S proteasome, Ub4-pepOG fluorescence polarization; proteasome pretreated with epoxomicin; 1,900 tested, 29% active; inhibition, % at 20 µM
# MMP-2 counter = MMP-2 enzyme inhibition, confirmation, counter-screen for RPN11 inhibitor project, biochemical, fluorescence, single concentration | shares compounds with Rpn11 block | recombinant MMP-2, FRET peptide cleavage fluorescence | inhibition, % at 20 µM | 1,900 tested, 4% active | AID 602330, 2012;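 also: human MMP-2 activated beforehand with APMA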
# Thrombin FP = bovine thrombin protease inhibition, confirmation, counter-screen for Rpn11 inhibitor project, biochemical, fluorescence polarization, single concentration; inhibition, % at 20 µM; 1,900 tested, 13% active; bovine thrombin cleavage of Ub4-pepOG; shares compounds with Rpn11 block;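 active = mean inhibition at least 40% at 20 µM, or signal 3 deviations below plate average, so some actives read negative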
# A number is an active result; n = inactive; x = not tested or not shown; + = active, no number. Rule as the data show it, unless noted: active = inhibition above about 40%; inactive = the rest.
SMILES,HNF4A DNA FP,CSN inh,Rpn11 block,TPT1 inhibitor,PKA-R1A activ,PKA-R2B act,Rpn11 inh conf,MMP-2 counter,Thrombin FP
O=C(Nc1nc(-c2ccco2)c(-c2ccco2)s1)c1c(F)cccc1Cl,n,49,+,x,n,n,n,n,n
S=C1NC[C@H](CC2CCCCC2)N1CCc1cccc2ccccc12,n,n,n,n,n,n,x,x,x
Brc1ccc(NC(c2ccccc2)c2ccncc2)cc1 (stereo unspecified),n,n,n,n,n,n,x,x,x
COc1ccc(-c2nc(-c3ccccn3)ncc2S(C)(=O)=O)cc1,n,n,n,n,n,n,x,x,x
CCOCCCNS(=O)(=O)c1ccc(NC(=O)Cc2c(F)cccc2Cl)cc1,n,n,n,n,n,n,x,x,x
COc1ccc(C(=O)NCCSCc2ccccc2)cc1OC,n,n,n,n,n,n,x,x,x
COc1ccc(N(CC(=O)N/N=C/c2cccs2)S(=O)(=O)c2ccccc2)cc1,n,n,n,n,n,n,x,x,x
Clc1ccccc1C1CC(c2ccccc2)=Nc2ccccc2N1 (stereo unspecified),n,n,n,n,n,n,x,x,x
O=C(c1cccnc1)c1ncc(C(F)(F)F)cc1Cl,n,n,n,n,n,n,x,x,x
NC(=O)[C@@H]1[C@@H]2C(=O)N(c3ccc(F)cc3)C(=O)[C@@H]2[C@H]2C=Cc3ccccc3N21,n,n,n,n,x,x,x,x,x
Cc1ccn2c(NC3CCCCC3)c(-c3cccc(-c4cccc(Cl)c4)c3)nc2c1,n,n,+,n,n,n,n,n,n
O=C(Nc1nc(-c2ccc(F)c(F)c2)cs1)Nc1ccc(F)cc1F,n,n,+,n,n,n,79,n,n
CC(Oc1cc2oc(=O)c3c(c2cc1Cl)CCC3)C(=O)NCc1ccccn1 (stereo unspecified),n,n,n,n,n,n,x,x,x
COc1ccc(OC)c(C(c2c(O)nc(SC)[nH]c2=O)c2c(O)nc(SC)[nH]c2=O)c1,n,n,n,n,n,n,x,x,x
Cc1snc(SCc2ccc(F)cc2)c1C#N,n,n,n,n,n,n,x,x,x
CC(C)(C)Nc1cccccc1=O,n,n,+,n,n,n,n,n,n
COc1ccc(NC(=O)CNc2cc(S(=O)(=O)N3CCOCC3)ccc2NCC2CCCO2)cc1 (stereo unspecified),n,n,n,n,n,n,x,x,x
CCOC(=O)c1c(C)[nH]c(C(=O)OCC(=O)N(CC(C)C)c2c(N)n(Cc3ccccc3)c(=O)[nH]c2=O)c1C,n,n,+,n,n,n,104,n,69
CCCCCCCC(=O)NNC(=O)Cc1ccccc1,n,n,n,n,n,n,x,x,x
CC(C)NC(=O)C1(C)CCN1C(=O)c1ccccc1 (stereo unspecified),n,n,n,x,x,x,x,x,x
Cc1ccc2nc(SCC(=O)c3c(N)n(C)c(=O)n(C)c3=O)[nH]c2c1,n,n,+,n,n,n,n,n,n
CCC(CO)Oc1cc(NC(=O)c2ccc(N)cc2)c2ncn(C(C)C)c2c1 (stereo unspecified),n,n,+,x,n,n,44,n,n
CC(OC(=O)c1cccs1)C(=O)NC1CC1 (stereo unspecified),n,n,+,n,n,n,n,n,n
C=C(c1ccccc1)c1ccc(N(C)C)cc1,n,n,n,n,n,n,x,x,x
O=C(NCC1COCCO1)c1ccc2nc(Cc3cccc(Cl)c3)oc2c1 (stereo unspecified),n,n,n,n,n,n,x,x,x
SMILES,HNF4A DNA FP,CSN inh,Rpn11 block,TPT1 inhibitor,PKA-R1A activ,PKA-R2B act,Rpn11 inh conf,MMP-2 counter,Thrombin FP
O=C(CN(C(=O)CCC(=O)Nc1nccs1)c1cccc(F)c1)NCc1ccccc1,n,n,n,n,n,n,x,x,x
Clc1ccccc1-c1nnc2sc(CCc3ccccc3)nn12,n,n,n,n,n,n,x,x,x
CC(C)N1CCC(N2CCN(Cc3ccc(Oc4ncccn4)cc3)CC2CCO)CC1 (stereo unspecified),n,n,n,n,n,n,x,x,x
CCOC(=O)Cn1c(=NC(=O)c2ccc([N+](=O)[O-])s2)sc2ccccc21,n,n,+,n,n,n,n,n,n
Cc1cc(NCCCCCCCNc2cc(C)nc3cc([N+](=O)[O-])ccc23)c2ccc([N+](=O)[O-])cc2n1,n,n,+,x,n,n,85,76,n
COc1ccc(C2=NN(C(C#N)c3ccc(OC)c(OC)c3)C(c3ccccc3)C2)cc1 (stereo unspecified),n,n,+,n,n,n,n,n,n
CCOc1ccc(NC(=O)c2ccc(NC(=O)c3cn4c5c(c(N6CCN(C)CC6)c(F)cc5c3=O)OCC4C)cc2)cc1 (stereo unspecified),n,n,+,n,n,n,n,n,n
CC(C)Oc1ccc(C(CC(=O)O)n2cnnn2)cc1 (stereo unspecified),n,n,n,n,x,x,x,x,x
Cc1ccc(S(=O)(=O)N2C[C@H]3C(=O)C[C@@H]4C(=O)N(c5ccccc5)C(=O)[C@@H]4[C@@H]3C[C@H]2c2cccc(Cl)c2)cc1,n,n,n,x,x,x,x,x,x
COc1ccc(C(=O)NC2CCN(S(=O)(=O)c3ccccc3F)CC2)cc1,n,n,n,n,n,n,x,x,x
FC(F)(F)c1cccc(NC(=S)Nc2ccc(Cl)c(Cl)c2)c1,n,n,+,n,x,x,n,n,n
COc1ccccc1CN(Cc1cc2cc(C)ccc2[nH]c1=O)Cc1nnnn1Cc1ccco1,n,n,n,n,n,n,x,x,x
CCCCCNC(=O)C(C1CC1)n1c(=O)c(-c2cc3ccccc3[nH]2)nc2ccccc21 (stereo unspecified),n,n,x,x,x,x,x,x,x
